This note sets out measurements from ChEMBL document CHEMBL4316592, “Synthesis of new derivatives of boehmeriasin A and their biological evaluation in liver cancer” (Eur J Med Chem, 2019).

Usually IC50 stands for the concentration that gives 50% inhibition.

Structures are written as SMILES. Activity calls are given as the source filed them. No cut-off for these calls is given here.

Assay [1] deals with Huh-7. In words: Cell cycle arrest in human HuH7 cells assessed as accumulation of cells at subG1 phase at 1 uM after 24 hrs by propidium iodide staining-based flow cytometric analysis (reference value: 6.8%). The assay is classed as functional. A general note: Flow cytometry measures light scatter and fluorescence of single cells or particles in a stream.
Assay [2] concerns Mahlavu. In words: Induction of apoptosis in human Mahlavu cells assessed as viable cells at 1 uM after 24 hrs by Annexin V-FITC/propidium iodide staining-based flow cytometric analysis (reference value: 98.51%). The assay is classed as functional. The conditions noted are these: read-out: Activity.
Assay [3] deals with Huh-7. In words: Cell cycle arrest in human HuH7 cells assessed as accumulation of cells at G2/M phase at 1 uM after 24 hrs by propidium iodide staining-based flow cytometric analysis (reference value: 37.3%). The assay is classed as functional.
For assay [4], the system named is Mahlavu. The assay is described as follows: Cytotoxicity against human Mahlavu cells after 72 hrs by SRB assay. The conditions noted are these: Homo sapiens, Mahlavu, 72 h; read-out: IC50. The assay is classed as functional, cell-based. Summed up: (§1)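 SRB assay. Cells plated per well (HCT116 3000; Huh7, Hep3B, HepG2, MCF-7 2000; Mahlavu, FOCUS, SNU475 1000) and grown 24 h. Compounds came from 20 mM DMSO stocks and were tested in triplicate, 40 to 2,5 (or 2,5 to 0,03) per printed range, for 72 h. Cells fixed in 10% TCA, stained with 0.4% SRB, dye dissolved in 10 mM Tris, A515 read. IC50 derived after DMSO normalization.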

Assay [5] has as its system Mahlavu. The assay is described as follows: Down-regulation of CDK1 protein expression in human Mahlavu cells at 1 uM after 24 to 72 hrs by Western blot analysis. The format is functional, cell-based. On the technique in general: Immunoblotting shows a protein as a band on a membrane.
For assay [6], the system named is Huh-7. In words: Cell cycle arrest in human HuH7 cells assessed as accumulation of cells at G2/M phase at 1 uM after 72 hrs by propidium iodide staining-based flow cytometric analysis (reference value: 28.2%). The format is functional.
The subject of assay [7] is Mahlavu. The assay is described as follows: Induction of apoptosis in human Mahlavu cells assessed as late apoptotic cells at 1 uM after 24 hrs by Annexin V-FITC/propidium iodide staining-based flow cytometric analysis (reference value: 1.28%). The assay is classed as functional.
The subject of assay [8] is Mahlavu. The assay is described as follows: Cell cycle arrest in human Mahlavu cells assessed as accumulation of cells at S phase at 1 uM after 72 hrs by propidium iodide staining-based flow cytometric analysis (reference value: 13%). The assay is classed as functional.
Assay [9] has as its system Huh-7. In words: Cell cycle arrest in human HuH7 cells assessed as accumulation of cells at S phase at 1 uM after 48 hrs by propidium iodide staining-based flow cytometric analysis (reference value: 19.1%). The format is functional.
Assay [10] has as its system Huh-7. In words: Cell cycle arrest in human HuH7 cells assessed as accumulation of cells at G1 phase at 1 uM after 72 hrs by propidium iodide staining-based flow cytometric analysis (reference value: 51.6%). The assay is classed as functional.
Assay [11] has as its system Mahlavu. The assay is described as follows: Modulation of SAPK/JNK phosphorylation at Thr183/Tye185 residues in human Mahlavu cells at 1 uM after 24 to 72 hrs by Western blot analysis. The format is cell-based.
The test system of a further assay is SNU-475. The assay is described as follows: Cytotoxicity against human SNU475 cells after 72 hrs by SRB assay. The assay is classed as functional, cell-based. The conditions noted are these: Homo sapiens, SNU-475, 72 h; read-out: IC50. Summed up: as §1
The subject of assay [12] is Mahlavu. The assay is described as follows: Induction of apoptosis in human Mahlavu cells assessed as early apoptotic cells at 1 uM after 24 hrs by Annexin V-FITC/propidium iodide staining-based flow cytometric analysis (reference value: 0.09%). The format is functional.
The test system of assay [13] is Mahlavu. The assay is described as follows: Cell cycle arrest in human Mahlavu cells assessed as accumulation of cells at G2/M phase at 1 uM after 48 hrs by propidium iodide staining-based flow cytometric analysis (reference value: 22.3%). The format is functional.
Assay [14] deals with Mahlavu. In words: Cell cycle arrest in human Mahlavu cells assessed as accumulation of cells at subG1 phase at 1 uM after 24 hrs by propidium iodide staining-based flow cytometric analysis (reference value: 18.3%). The assay is classed as functional.
Assay [15] concerns the target T1, Mitogen-activated protein kinase kinase kinase 5 (Homo sapiens) (UniProt Q99683).
T1 sequence (whole entry): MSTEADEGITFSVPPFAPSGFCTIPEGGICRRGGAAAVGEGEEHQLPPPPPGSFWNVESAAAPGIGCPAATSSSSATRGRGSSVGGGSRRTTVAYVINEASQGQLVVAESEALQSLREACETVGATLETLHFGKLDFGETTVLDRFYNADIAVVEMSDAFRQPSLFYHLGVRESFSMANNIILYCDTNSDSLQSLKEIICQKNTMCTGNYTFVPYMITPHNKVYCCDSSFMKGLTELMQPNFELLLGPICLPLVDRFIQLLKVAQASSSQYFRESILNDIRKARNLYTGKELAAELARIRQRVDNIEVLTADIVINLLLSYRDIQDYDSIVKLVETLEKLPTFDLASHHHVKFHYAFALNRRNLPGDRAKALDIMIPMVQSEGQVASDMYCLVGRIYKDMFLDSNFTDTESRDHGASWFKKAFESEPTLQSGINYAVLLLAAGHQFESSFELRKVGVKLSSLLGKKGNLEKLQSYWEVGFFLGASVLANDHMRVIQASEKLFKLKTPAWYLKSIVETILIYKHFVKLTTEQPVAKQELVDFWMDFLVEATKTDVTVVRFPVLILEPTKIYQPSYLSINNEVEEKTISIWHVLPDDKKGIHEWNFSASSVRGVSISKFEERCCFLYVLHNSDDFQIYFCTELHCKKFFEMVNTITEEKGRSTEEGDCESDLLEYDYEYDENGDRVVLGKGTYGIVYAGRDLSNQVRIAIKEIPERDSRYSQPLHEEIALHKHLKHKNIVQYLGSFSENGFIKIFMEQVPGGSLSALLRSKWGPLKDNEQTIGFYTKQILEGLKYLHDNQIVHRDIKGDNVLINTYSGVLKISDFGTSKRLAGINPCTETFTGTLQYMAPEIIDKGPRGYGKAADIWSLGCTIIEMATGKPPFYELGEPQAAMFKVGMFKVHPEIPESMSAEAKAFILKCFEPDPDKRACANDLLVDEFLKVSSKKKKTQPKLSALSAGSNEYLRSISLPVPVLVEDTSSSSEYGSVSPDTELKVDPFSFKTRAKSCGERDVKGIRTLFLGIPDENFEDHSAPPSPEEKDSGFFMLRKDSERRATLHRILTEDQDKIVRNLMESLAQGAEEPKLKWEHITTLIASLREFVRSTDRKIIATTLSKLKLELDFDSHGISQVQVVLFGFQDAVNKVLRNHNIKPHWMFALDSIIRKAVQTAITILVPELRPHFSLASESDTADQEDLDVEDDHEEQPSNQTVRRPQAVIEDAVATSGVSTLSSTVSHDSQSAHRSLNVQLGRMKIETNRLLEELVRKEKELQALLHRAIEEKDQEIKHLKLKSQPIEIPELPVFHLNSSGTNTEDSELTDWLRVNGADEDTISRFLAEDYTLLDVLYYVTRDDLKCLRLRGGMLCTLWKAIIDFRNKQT
The assay is described as follows: Inhibition of ASK1 Ser-966 phosphorylation in human Mahlavu cells at 1 uM after 24 to 72 hrs by Western blot analysis. The assay is classed as cell-based.

The test system of assay [16] is Mahlavu. The assay is described as follows: Cell cycle arrest in human Mahlavu cells assessed as accumulation of cells at G1 phase at 1 uM after 72 hrs by propidium iodide staining-based flow cytometric analysis (reference value: 44.6%). The format is functional.
The target of assay [17] is RAC-alpha serine/threonine-protein kinase (Homo sapiens) (UniProt P31749). In words: Inhibition of Akt phosphorylation in human Mahlavu cells at 1 uM after 72 hrs by Western blot analysis. The format is cell-based.
RAC-alpha serine/threonine-protein kinase (Homo sapiens), sequence (P31749 whole entry): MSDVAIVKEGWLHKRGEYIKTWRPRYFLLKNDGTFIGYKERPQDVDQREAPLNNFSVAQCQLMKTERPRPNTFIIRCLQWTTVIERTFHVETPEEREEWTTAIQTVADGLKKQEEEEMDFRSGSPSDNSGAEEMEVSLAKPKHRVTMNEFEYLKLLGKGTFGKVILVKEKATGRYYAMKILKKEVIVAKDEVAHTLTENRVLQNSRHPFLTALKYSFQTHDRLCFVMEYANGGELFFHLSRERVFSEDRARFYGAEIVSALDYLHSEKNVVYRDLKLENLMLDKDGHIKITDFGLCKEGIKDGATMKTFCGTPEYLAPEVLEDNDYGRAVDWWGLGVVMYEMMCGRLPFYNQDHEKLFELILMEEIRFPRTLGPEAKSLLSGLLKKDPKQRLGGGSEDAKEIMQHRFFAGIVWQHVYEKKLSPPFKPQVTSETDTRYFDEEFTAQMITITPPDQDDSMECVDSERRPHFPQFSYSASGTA
Assay [18] shares this target. In words: Inhibition of AKT phosphorylation in human Mahlavu cells at 1 uM after 24 to 72 hrs by Western blot analysis. The assay is classed as cell-based.

With `COc1ccc2c3c(c4cc(OC)c(OC)cc4c2c1)CN1CCCC[C@@H]1C3`, the Activity with Huh-7 [1] was found to be 13.6%; in the assay on Huh-7 [3], 27.4%; with Huh-7 [6], 9.5%; in the assay with Mahlavu [7], 5.08%; in the assay on Mahlavu [8] it was 9.1%; with Huh-7 [9], 13.5%. The Activity with Huh-7 [10] is reported as 24.3%; in the assay on Mahlavu [12], 0.12%; in the assay with Mahlavu [13], 16.6%; in the assay on Mahlavu [14], 15%; with Mahlavu [16], 14.1%. Moreover, in the assay with Mahlavu [2], the viability at 1 µM amounted to 94.2%. The IC50 came out at 16 nM with Mahlavu [4] and 14 nM with SNU-475. In addition, the result with Mahlavu [5] and with Mahlavu [11] was Active. In addition, the inhibition result in assay [15] was “Active”.

Turning to `COc1ccc2c3c(c4cc(OC)c(OC)cc4c2c1)CN1CCCCC1C3O` (racemic), the Activity in the assay with Huh-7 [1] is 23.1%; with Huh-7 [3], 32.1%; with Huh-7 [6], 11.5%; with Mahlavu [7], 1.54%; with Mahlavu [8], 10.2%; in the assay with Huh-7 [9], 21%. In addition, the Activity was 17.9% with Huh-7 [10]; 0.04% in the assay on Mahlavu [12]; 32.9% in the assay on Mahlavu [13]; 16.5% with Mahlavu [14]; 9.5% in the assay on Mahlavu [16]. Moreover, the viability at 1 µM in the assay on Mahlavu [2] is 98.3%. Besides, the IC50 stood at 10 nM in the assay on Mahlavu [4] and 15 nM with SNU-475. Also, the result in the assay on Mahlavu [5] and in the assay on Mahlavu [11] was Active. For the same molecule, the inhibition result in assay [17], in assay [18] and in assay [15] was “Active” in each case.
